The record followed here is ChEMBL document CHEMBL1154055, “Synthesis and structure-activity relationships of N-(4-amino-2,6-diisopropylphenyl)-N'-(1,4-diarylpiperidine-4-yl)methylureas as anti-hyperlipidemic agents” (Bioorg Med Chem, 2009).

≈ marks a conversion by molar mass, not a printed value. Calls of active or inactive are those of the source. The calls are words filed in the database; no cut-off is given here. Where only a bound is given, the exact number is not on record here.

The subject of data set [1] is HepG2. As to the kind of experiment: Up-regulation of LDL receptor expression in human HepG2 cells at 10 uM by immunoblot analysis. The class given is functional, cell-based. In a few lines:
(§1)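 HepG2 cells exposed to compound, lysed in 125 mM Tris–HCl pH 8.0, 2 mM CaCl₂, 1% Triton X-100 with protease inhibitor cocktail, then centrifuged. LDL receptor detected by immunoblot with mouse monoclonal anti-LDL-R antibody (clone IgG-C7).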

In data set [2] the target is T1, Sterol O-acyltransferase 1 (Rattus norvegicus, UniProt O70536).
T1 sequence (O70536 whole entry): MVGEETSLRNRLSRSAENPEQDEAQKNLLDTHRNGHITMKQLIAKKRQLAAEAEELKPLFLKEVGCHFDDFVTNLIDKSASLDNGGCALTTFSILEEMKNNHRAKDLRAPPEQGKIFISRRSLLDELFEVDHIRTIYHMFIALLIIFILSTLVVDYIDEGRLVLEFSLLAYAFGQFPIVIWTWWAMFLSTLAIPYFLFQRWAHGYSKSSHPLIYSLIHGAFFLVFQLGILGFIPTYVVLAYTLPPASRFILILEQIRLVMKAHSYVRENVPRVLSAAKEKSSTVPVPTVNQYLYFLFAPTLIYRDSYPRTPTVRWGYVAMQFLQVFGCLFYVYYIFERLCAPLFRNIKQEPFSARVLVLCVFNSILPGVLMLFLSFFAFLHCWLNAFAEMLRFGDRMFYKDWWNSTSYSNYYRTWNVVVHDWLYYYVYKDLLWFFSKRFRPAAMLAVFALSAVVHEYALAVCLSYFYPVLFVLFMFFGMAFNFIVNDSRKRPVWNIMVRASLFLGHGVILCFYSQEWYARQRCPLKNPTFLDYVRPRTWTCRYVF
As to the kind of experiment: Inhibition of ACAT in rat macrophages assessed as incorporation of extracellular [3H]-oleic acid-BSA complex into the intracellular cholesteryl ester after 24 hrs. The data set is classed as cell-based. Summed up:
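Cells seeded at 2 × 10⁶ cells/mL/well, incubated 24 h at 37 °C (humidified, 5% CO₂) in medium containing liposomes, ³H-oleic acid–BSA complex and a range of compound concentrations. Protein measured by Lowry method.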

A short description of data set [3]: Solubility at pH 7.4. The data set is classed as physicochemical. To be noted: buffer.
Data set [4] deals with HepG2. As to the kind of experiment: Up-regulation of LDL receptor expression in human HepG2 cells at 100 nM by immunoblot analysis. The class given is functional, cell-based. Summed up: as §1
On the technique in general: A western blot detects proteins with antibodies after separation by electrophoresis.

The IC50 is the midpoint of a concentration-inhibition curve. Consider `COc1cccc(C2(CNC(=O)Nc3c(C(C)C)cc(N)cc3C(C)C)CCN(c3ccccc3)CC2)c1`, for which the outcome in the data set with HepG2 [1] was inactive. In addition, in data set [2], the IC50 was 40 nM.

One may read the solubility as how much of the substance goes into solution per volume. For the molecule `CCCCn1c(=O)c(NC(=O)Nc2c(C(C)C)cc(N)cc2C(C)C)c(-c2cccc(OCCCO)c2)c2cccnc21`, in data set [2], the IC50 was found to be 31 nM. This molecule showed a solubility in data set [3] of 10 µg/mL (≈ 17.1 µM). Moreover, the outcome in the data set on HepG2 [4] was Active.

`COc1cccc(C2(CNC(=O)Nc3c(C(C)C)cc(N)cc3C(C)C)CCN(c3ncccc3OCCCO)CC2)c1`: the IC50 in data set [2] stood at 4 nM.

Turning to `COc1cccc(C2(CNC(=O)Nc3c(C(C)C)cc(N)cc3C(C)C)CCN(c3ccccc3OCCO)CC2)c1`, the IC50 in data set [2] is 96 nM. In the data set with HepG2 [4], the result was Active.

Consider `COc1cccc(C2(CNC(=O)Nc3c(C(C)C)cc(N)cc3C(C)C)CCN(c3ccccc3OC(F)(F)F)CC2)c1`, for which the IC50 in data set [2] was 68 nM. For the same molecule, the result in the data set on HepG2 [4] was Active.

Take `COc1cccc(C2(CNC(=O)Nc3c(C(C)C)cc(N)cc3C(C)C)CCN(c3ccccn3)CC2)c1`: in data set [2], the IC50 was 32 nM.

`COc1ccc(N2CCC(CNC(=O)Nc3c(C(C)C)cc(N)cc3C(C)C)(c3cccc(OC)c3)CC2)cc1`: the IC50 in data set [2] was found to be 142 nM. Also, the outcome in the data set with HepG2 [4] was inactive.

On to `COc1ccccc1N1CCC(CNC(=O)Nc2c(C(C)C)cc(N)cc2C(C)C)(c2cccc(OCCCO)c2)CC1`, for which the IC50 in data set [2] amounted to 62 nM. For the same molecule, the result in the data set with HepG2 [4] was Active.

As to `COc1cccc(C2(CNC(=O)Nc3c(C(C)C)cc(N)cc3C(C)C)CCN(c3ccccc3OC)CC2)c1`, in data set [2], the IC50 was found to be 37 nM. For the same molecule, the outcome in the data set with HepG2 [4] was Active.

For the molecule `COc1cccc(C2(CNC(=O)Nc3c(C(C)C)cccc3C(C)C)CCN(c3ccccc3)CC2)c1`, in the data set on HepG2 [1], the result was inactive.

For the molecule `COc1cccc(C2(CNC(=O)Nc3c(C(C)C)cc(N)cc3C(C)C)CCN(c3ccccc3OCCCO)CC2)c1.Cl.Cl`, the IC50 in data set [2] was 18 nM. The molecule also yielded a solubility in data set [3] of 22 µg/mL. In addition, the outcome in the data set on HepG2 [4] was Active.

On to `CCCCOc1ccccc1N1CCC(CNC(=O)Nc2c(C(C)C)cc(N)cc2C(C)C)(c2cccc(OC)c2)CC1`, for which, in data set [2], the IC50 worked out at 32 nM. In addition, the concentration in solution in data set [3] (solubility) was 0.3 µg/mL (≈ 0.511 µM). The outcome with HepG2 [4] was Active.

Turning to `COc1cccc(C2(CNC(=O)Nc3c(C(C)C)cc(N)cc3C(C)C)CCN(c3cccnc3)CC2)c1`, the IC50 in data set [2] came to 466 nM.

As for `COc1cccc(C2(CNC(=O)Nc3c(C(C)C)cc(N)cc3C(C)C)CCN(c3ccccc3OCC(F)(F)F)CC2)c1`, in data set [2], the IC50 was determined as 48 nM. In addition, in the data set on HepG2 [4], the outcome was Active.

Turning to `CC(C)c1cc(C(C)C)c(CC(=O)NS(=O)(=O)Oc2c(C(C)C)cccc2C(C)C)c(C(C)C)c1` [AVASIMIBE], the IC50 in data set [2] was found to be 479 nM. In addition, in the data set with HepG2 [4], the outcome was inactive.

Take `COc1cccc(C2(CNC(=O)Nc3c(C(C)C)cc(N)cc3C(C)C)CCN(c3ncccc3OC)CC2)c1`: the IC50 in data set [2] worked out at 6 nM.

As for `COc1cccc(C2(CNC(=O)Nc3c(C(C)C)cc(N)cc3C(C)C)CCN(c3ccccc3OCCCN)CC2)c1.Cl`, the IC50 in data set [2] amounted to 195 nM. In data set [3], this molecule yielded a solubility of 32 µg/mL. Further, the outcome in the data set on HepG2 [4] was Active.

Turning to `COc1ccccc1N1CCC(CNC(=O)Nc2c(C(C)C)cc(N)cc2C(C)C)(c2cccc(O)c2)CC1`, the IC50 in data set [2] stood at 797 nM. Moreover, in the data set on HepG2 [4], the result was inactive.

With `COc1cccc(C2(CNC(=O)Nc3c(C(C)C)cc(N)cc3C(C)C)CCN(c3ccccc3OC(C)C)CC2)c1`, the IC50 in data set [2] was 37 nM. Moreover, in the data set with HepG2 [4], the outcome was Active.

In the case of `COc1cccc(C2(CNC(=O)Nc3c(C(C)C)cc(N)cc3C(C)C)CCN(c3ccncc3)CC2)c1`, the IC50 in data set [2] is > 1000 nM.

On to `COc1ccccc1N1CCC(CNC(=O)Nc2c(C(C)C)cc(N)cc2C(C)C)(c2ccccc2)CC1`, for which, in data set [2], the IC50 turned out to be 82 nM. Further, the outcome in the data set on HepG2 [4] was inactive.

Turning to `COc1cccc(C2(CNC(=O)Nc3c(C(C)C)cc(N)cc3C(C)C)CCN(c3ccccc3OCCCN(C)C)CC2)c1.Cl`, the half-maximal inhibitory concentration (IC50) in data set [2] was 239 nM. Moreover, the solubility in data set [3] was > 250 µg/mL.

`COc1cccc(C2(CNC(=O)Nc3c(C(C)C)cc(N)cc3C(C)C)CCN(c3ccccc3O)CC2)c1`: the outcome with HepG2 [4] was inactive.

As for `COc1cccc(N2CCC(CNC(=O)Nc3c(C(C)C)cc(N)cc3C(C)C)(c3cccc(OC)c3)CC2)c1`, in data set [2], the IC50 was 48 nM. Moreover, in the data set with HepG2 [4], the outcome was inactive.
